Results on 21 molecules are retold here after ChEMBL document CHEMBL1255521, “Identification and optimization of substituted 5-aminopyrazoles as potent and selective adenosine A1 receptor antagonists” (Bioorg Med Chem Lett, 2010).

By IC50 is commonly meant the concentration that gives 50% inhibition. The half-life is how long it takes for the measured level to halve. The low end stands for rapid decline, the high end for slow decline. The term bioavailability denotes dose-corrected exposure relative to a reference, in per cent. A high value points to much systemic uptake.

SMILES strings stand for the structures. Active and inactive are the calls of the source. The calls are words filed in the database; no cut-off is given here.

The target of one series is T1, Adenosine receptor A1 (Homo sapiens, UniProt P30542).
T1 sequence (P30542 whole entry): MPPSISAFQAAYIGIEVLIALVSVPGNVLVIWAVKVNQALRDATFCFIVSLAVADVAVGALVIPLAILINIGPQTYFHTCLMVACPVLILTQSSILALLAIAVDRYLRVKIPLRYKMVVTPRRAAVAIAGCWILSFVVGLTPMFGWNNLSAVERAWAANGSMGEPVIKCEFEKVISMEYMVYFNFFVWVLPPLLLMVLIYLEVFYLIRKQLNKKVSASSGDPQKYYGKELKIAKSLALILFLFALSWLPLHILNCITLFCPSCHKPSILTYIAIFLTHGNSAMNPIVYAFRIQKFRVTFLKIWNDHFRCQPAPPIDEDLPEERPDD
The experiment in a line: Antagonist activity at adenosine A1 receptor by cAMP assay. Format: functional. The procedure, abridged:
(§1)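 cAMP functional assay run in antagonist mode at each receptor subtype, with IC50 values reported as means of three experiments.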
In general terms: cAMP levels reflect the balance of adenylyl cyclase and phosphodiesterase activity.

In the next series the target is T2, Adenosine receptor A2b (Homo sapiens, UniProt P29275).
T2 sequence (P29275 whole entry): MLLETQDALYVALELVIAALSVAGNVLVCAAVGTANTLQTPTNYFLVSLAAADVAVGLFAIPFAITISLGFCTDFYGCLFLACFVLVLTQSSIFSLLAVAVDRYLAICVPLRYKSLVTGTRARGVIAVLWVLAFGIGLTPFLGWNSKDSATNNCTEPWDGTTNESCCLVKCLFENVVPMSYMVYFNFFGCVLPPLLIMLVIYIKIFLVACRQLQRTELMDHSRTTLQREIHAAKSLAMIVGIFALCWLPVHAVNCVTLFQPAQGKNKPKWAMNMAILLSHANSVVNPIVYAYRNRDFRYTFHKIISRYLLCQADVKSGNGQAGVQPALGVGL
The experiment in a line: Antagonist activity at adenosine A2B receptor by cAMP assay. Format: functional. The procedure, abridged: as §1

The next series deals with Adenosine receptor A2a (Homo sapiens, UniProt P29274). The experiment in a line: Antagonist activity at adenosine A2A receptor by cAMP assay. Format: functional. The procedure, abridged:
as §1

Series [1] can be described thus: Half life in Wistar rat at 1 mg/kg, iv and 3 mg/kg, po. The note with it: in vivo. It counts as ADME, organism-based. The procedure, abridged: (§2)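 Pharmacokinetics in Wistar rats, with intravenous dosing at 1 mg/kg in a vehicle of 1% DMSO and 99% plasma.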
A short description of series [2]: Blood clearance in Wistar rat at 1 mg/kg, iv and 3 mg/kg, po. Format: ADME, organism-based. The note with it: whole blood. A digest of the protocol:
as §2

The nature of series [3]: Oral bioavailability in Wistar rat at 3 mg/kg. Format: ADME, organism-based. The note with it: in vivo.
A short description of series [4]: Selectivity ratio of IC50 for adenosine A2B receptor to IC50 for adenosine A1 receptor.
Series [5] relates to Rattus norvegicus. The experiment in a line: Natriuretic activity in Wistar rat assessed as increase in natriuresis at 0.1 mg/kg, iv administered after 7 days of acclimatization. Format: functional, organism-based. Details: dose 0.1 mg/kg. The procedure, abridged: (§3)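 Wistar rats received compound intravenously in 1 ml/kg vehicle (40% PEG400, 60% Tris buffer), 6–8 animals per dose group, at doses between 0.1 and 3.0 mg/kg. Urine was collected at the cage bottom into collecting tubes, usually over 4 h. Volume was measured, and sodium and potassium were read by flame photometer.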

Series [6] concerns Mus musculus. The experiment in a line: Anticonvulsant activity in mouse assessed as inhibition of maximal electroshock-induced convulsion at 30 mg/kg, iv by MES test. It counts as functional, organism-based. On the set-up: dose 30 mg/kg.
The next series concerns the target T3, Adenosine receptor A3 (Homo sapiens, UniProt P0DMS8).
T3 sequence (P0DMS8 whole entry): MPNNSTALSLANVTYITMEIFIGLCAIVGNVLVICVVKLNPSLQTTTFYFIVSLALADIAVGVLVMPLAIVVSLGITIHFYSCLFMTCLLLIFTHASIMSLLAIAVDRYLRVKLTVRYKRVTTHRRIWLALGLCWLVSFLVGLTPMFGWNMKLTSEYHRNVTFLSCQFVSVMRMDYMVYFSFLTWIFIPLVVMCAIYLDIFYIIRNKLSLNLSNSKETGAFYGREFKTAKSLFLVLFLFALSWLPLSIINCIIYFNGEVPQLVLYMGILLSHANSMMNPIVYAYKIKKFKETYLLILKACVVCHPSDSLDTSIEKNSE
The series is described as follows: Antagonist activity at adenosine A3 receptor by cAMP assay. It counts as functional. A digest of the protocol:
as §1

Series [7] deals with Rattus norvegicus. The series is described as follows: Diuretic activity in Wistar rat assessed as urine volume at 0.3 mg/kg, iv administered after 7 days of acclimatization. Details: dose 0.3 mg/kg. It counts as functional, organism-based. The procedure, abridged:
as §3

Series [8] has as its system Mus musculus. The series is described as follows: Anticonvulsant activity in mouse assessed as inhibition of pentylenetetrazole-induced convulsion at 30 mg/kg, iv. It counts as functional, organism-based. Details: dose 30 mg/kg.

Adenosine receptor A2a, sequence (P29274 whole entry): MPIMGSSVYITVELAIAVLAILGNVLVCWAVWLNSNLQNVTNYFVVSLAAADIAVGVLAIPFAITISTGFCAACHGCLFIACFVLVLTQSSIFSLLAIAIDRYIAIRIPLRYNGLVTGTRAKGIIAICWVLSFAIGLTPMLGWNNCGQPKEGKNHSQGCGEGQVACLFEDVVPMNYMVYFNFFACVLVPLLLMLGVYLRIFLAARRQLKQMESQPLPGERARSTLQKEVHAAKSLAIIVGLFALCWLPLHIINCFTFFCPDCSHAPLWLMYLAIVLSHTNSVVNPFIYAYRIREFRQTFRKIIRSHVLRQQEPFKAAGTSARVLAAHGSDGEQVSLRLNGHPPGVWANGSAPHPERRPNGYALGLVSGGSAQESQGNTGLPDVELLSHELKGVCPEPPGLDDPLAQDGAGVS

In the case of `Cc1ccccc1-n1ncc(-c2ccc3nccnc3c2)c1Nc1ccccc1C(=O)O`, the IC50 is 277 nM at Adenosine receptor A1, over 50000 nM against Adenosine receptor A2b and over 50000 nM at Adenosine receptor A2a.
Take `COc1ccc(Nc2c(-c3ccc(OC)c(OC)c3)c(C)nn2-c2ccccc2C)c(C(=O)O)c1`: the concentration for half-maximal inhibition (IC50) on Adenosine receptor A1 was 233 nM.
On to `COc1ccc(Nc2c(-c3ccc4nccnc4c3)c(C)nn2-c2ccccc2Cl)c(C(=O)O)c1`, for which the concentration for half-maximal inhibition (IC50) is 7.3 nM against Adenosine receptor A1, over 50000 nM at Adenosine receptor A2b and over 50000 nM against Adenosine receptor A2a.
`COc1ccc(Nc2c(-c3ccc4nccnc4c3)c(C)nn2-c2ccccc2)c(C(=O)O)c1`: the IC50 against Adenosine receptor A1 stood at 2.8 nM; against Adenosine receptor A2b, 1100 nM; against Adenosine receptor A2a it was 5500 nM.
Consider `COc1ccc(Nc2c(-c3ccc(F)cc3)c(C)nn2-c2ccccc2C)c(C(=O)O)c1`, for which the midpoint of inhibition against Adenosine receptor A1, the IC50, lay at 1.39 nM.
In the case of `Cc1ccc(Nc2c(-c3ccc4nccnc4c3)c(C)nn2-c2ccccc2C)c(C(=O)O)c1`, the results for the half-inhibitory concentration (IC50) at Adenosine receptor A1, on Adenosine receptor A2b and against Adenosine receptor A2a were 5.1 nM, over 50000 nM and over 50000 nM, respectively.
For the molecule `COc1ccc(Nc2c(-c3ccc4c(c3)OCCO4)c(C)nn2-c2ccccc2C)c(C(=O)O)c1`, at Adenosine receptor A1, the IC50 worked out at 27 nM.
As for `Cc1ccccc1-n1nc(C)c(-c2ccc3nccnc3c2)c1Nc1ccc(Cl)cc1C(=O)O`, the IC50 against Adenosine receptor A1 was 16 nM; against Adenosine receptor A2b, over 50000 nM; against Adenosine receptor A2a it was over 50000 nM.
Consider `CCc1ccccc1-n1nc(C)c(-c2ccc3nccnc3c2)c1Nc1ccc(OC)cc1C(=O)O`, for which the figures for the IC50 on Adenosine receptor A1, on Adenosine receptor A2b and against Adenosine receptor A2a were 6.4 nM, over 50000 nM and over 50000 nM, respectively.
Turning to `CCc1nn(-c2ccccc2C)c(Nc2ccccc2C(=O)O)c1-c1ccc2nccnc2c1`, the IC50 at Adenosine receptor A1 was 13 nM; at Adenosine receptor A2b, over 50000 nM; against Adenosine receptor A2a, over 50000 nM.
Consider `Cc1ccccc1-n1nc(C)c(-c2ccc3nccnc3c2)c1Nc1ccccc1C(=O)O`, for which the IC50 was 8 nM against Adenosine receptor A1, over 50000 nM against Adenosine receptor A2b and over 50000 nM against Adenosine receptor A2a.
Take `COc1ccc(Nc2c(-c3ccc(C(C)=O)cc3)c(C)nn2-c2ccccc2C)c(C(=O)O)c1`: the half-life in series [1] is 1.5 h. The molecule also yielded an IC50 against Adenosine receptor A1 of 40 nM. Also, in [2], the clearance was 66.7 mL/min/kg. For the same molecule, in series [3], the bioavailability was determined as 20%.
On Adenosine receptor A1, `COc1ccc(Nc2c(-c3ccc(F)c(F)c3)c(C)nn2-c2ccccc2C)c(C(=O)O)c1` returned a concentration for half-maximal inhibition (IC50) of 294 nM.
Still for that read-out and setting: the same measure for `COc1ccc(Nc2c(-c3ccc4c(c3)OCO4)c(C)nn2-c2ccccc2C)c(C(=O)O)c1`: 231 nM.
Take `Cc1ccccc1-n1nc(C(F)(F)F)c(-c2ccc3nccnc3c2)c1Nc1ccccc1C(=O)O`: the values for the IC50 against Adenosine receptor A1, against Adenosine receptor A2b and on Adenosine receptor A2a were 9 nM, 19000 nM and over 50000 nM, respectively.
In the case of `COc1ccc(Nc2c(-c3ccc(C)c(C)c3)c(C)nn2-c2ccccc2C)c(C(=O)O)c1`, the IC50 at Adenosine receptor A1 worked out at 568 nM.
As for `COc1ccc(-c2c(C)nn(-c3ccccc3C)c2Nc2ccc(OC)cc2C(=O)O)cc1`, the midpoint of inhibition on Adenosine receptor A1, the IC50, lay at 306 nM.
For the molecule `Cc1ccccc1-n1nc(C)c(-c2cc(F)c3nccnc3c2)c1Nc1ccccc1C(=O)O`, the half-life in [1] was 1.8 h. For the same molecule, the Ratio IC50 in [4] is over 83000. Also, the result in the series with Rattus norvegicus [5] and in the series on Rattus norvegicus [7] was Active. Further, the outcome in the series on Mus musculus [6] and with Mus musculus [8] was inactive. The IC50 against Adenosine receptor A2b is over 50000 nM; against Adenosine receptor A2a, over 50000 nM; against Adenosine receptor A3, over 10000 nM. This molecule also had a clearance in series [2] of 9.5 mL/min/kg. In addition, the bioavailability in [3] is 97%.
Turning to `COc1ccc(Nc2c(-c3ccc4nccnc4c3)c(C)nn2-c2ccccc2C)c(C(=O)O)c1`, the half-life in series [1] is 0.4 h. For the same molecule, the IC50 against Adenosine receptor A1 was 3.2 nM; on Adenosine receptor A2b, over 50000 nM; on Adenosine receptor A2a it was over 50000 nM; on Adenosine receptor A3 it was 13000 nM. Also, the clearance in series [2] is 43.7 mL/min/kg. In [3], this molecule returned a bioavailability of 20%.
On to `COc1ccc(Nc2c(-c3ccc4nccnc4c3)c(C)nn2C2CCCCC2)c(C(=O)O)c1`, for which the IC50 is 435 nM at Adenosine receptor A1, over 50000 nM on Adenosine receptor A2b and over 50000 nM on Adenosine receptor A2a.
With `COc1ccc(Nc2c(-c3ccc(C)cc3)c(C)nn2-c2ccccc2C)c(C(=O)O)c1`, half-maximal inhibition at Adenosine receptor A1 (IC50) required 3.16 nM.
